Active and inactive are the calls of the source. The rule behind the calls is not given here.
Legend:
[1] = target: T1, Protein cereblon/Signal transducer and activator of transcription 3 (Homo sapiens, UniProt P40763+Q96SW2); test: Protac activity at CRBN/STAT3 in human SU-DHL-1 cells assessed as degradation of STAT3 incubated for 4 hrs by western blot analysis; format: cell-based
Procedure, shortened: (§1)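 Cells treated 4 h with compounds across 25 nM to 100 μM; STAT proteins detected by Western blot with GAPDH as loading control; STAT3 DC50 estimated by densitometry of STAT3 relative to GAPDH. Applies to MOLM-16 for all STATs, and to SU-DHL-1 and SUP-M2 for STAT3.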

[2] = target: Protein cereblon/Signal transducer and activator of transcription 1-alpha/beta (Homo sapiens) (UniProt P42224+Q96SW2); test: Protac activity at CRBN/STAT1 in human MOLM16 cells assessed as STAT1 degradation at 0.25 to 100 uM incubated for 4 hrs by Western blot analysis; format: cell-based; details: dose 0.25-100 µM; procedure, shortened: as §1
[3] = target: T1, Protein cereblon/Signal transducer and activator of transcription 3; test: Protac activity at CRBN/STAT3 in human SUP-M2 cells assessed as degradation of STAT3 incubated for 4 hrs by western blot analysis; format: cell-based; procedure, shortened: as §1
[4] = Toxicity in SCID mouse xenografted with human MOLM16 cells assessed as body weight loss at 25 to 50 mg/kg, iv for 65 days; format: organism-based; details: in vivo, 1560 h, dose 25-50 mg/kg, time 65 day
Procedure, shortened: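 SCID mice bearing MOLM-16 xenografts dosed intravenously at 25 or 50 mg/kg on a weekly schedule; vehicle 10% PEG400/90% PBS; body weight and tumor volume measured every 2 days; signs of toxicity monitored during and after treatment.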

T1 sequence (P40763 whole entry): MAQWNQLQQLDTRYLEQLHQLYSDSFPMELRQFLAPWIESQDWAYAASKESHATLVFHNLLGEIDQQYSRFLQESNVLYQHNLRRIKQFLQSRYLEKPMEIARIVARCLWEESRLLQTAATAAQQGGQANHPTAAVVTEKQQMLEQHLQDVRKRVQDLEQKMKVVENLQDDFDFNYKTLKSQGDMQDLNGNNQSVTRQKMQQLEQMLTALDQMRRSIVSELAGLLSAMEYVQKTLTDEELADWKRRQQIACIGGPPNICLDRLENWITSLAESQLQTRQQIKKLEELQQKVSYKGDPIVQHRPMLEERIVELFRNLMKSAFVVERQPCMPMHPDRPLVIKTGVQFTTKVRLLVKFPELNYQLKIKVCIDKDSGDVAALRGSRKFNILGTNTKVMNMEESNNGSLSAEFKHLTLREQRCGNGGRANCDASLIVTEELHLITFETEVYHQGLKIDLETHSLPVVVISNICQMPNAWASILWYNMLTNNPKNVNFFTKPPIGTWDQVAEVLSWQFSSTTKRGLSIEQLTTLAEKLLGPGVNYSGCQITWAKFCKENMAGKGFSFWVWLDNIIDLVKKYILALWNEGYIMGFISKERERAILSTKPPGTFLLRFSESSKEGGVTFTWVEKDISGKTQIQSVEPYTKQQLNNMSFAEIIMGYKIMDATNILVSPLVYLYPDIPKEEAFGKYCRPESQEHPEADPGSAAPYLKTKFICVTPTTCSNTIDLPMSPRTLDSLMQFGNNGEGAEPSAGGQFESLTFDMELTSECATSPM
T1 sequence (Q96SW2 whole entry): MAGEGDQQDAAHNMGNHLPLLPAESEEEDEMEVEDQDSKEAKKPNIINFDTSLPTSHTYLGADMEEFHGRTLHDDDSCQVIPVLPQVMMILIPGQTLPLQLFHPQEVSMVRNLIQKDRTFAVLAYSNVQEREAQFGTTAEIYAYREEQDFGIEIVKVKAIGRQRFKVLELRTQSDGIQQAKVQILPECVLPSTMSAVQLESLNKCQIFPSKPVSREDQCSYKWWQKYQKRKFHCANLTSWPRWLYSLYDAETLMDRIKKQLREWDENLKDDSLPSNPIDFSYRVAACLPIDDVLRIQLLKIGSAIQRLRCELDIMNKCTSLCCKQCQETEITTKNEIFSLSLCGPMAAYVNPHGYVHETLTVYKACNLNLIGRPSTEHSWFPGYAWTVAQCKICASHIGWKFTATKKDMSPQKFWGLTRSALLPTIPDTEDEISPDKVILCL

| SMILES | DC50 [1] [nM] | Activity [2] | DC50 [3] [nM] | Activity [4] |
| --- | --- | --- | --- | --- |
| NC(=O)CC[C@H](NC(=O)[C@@H]1CC[C@@H]2CCN(C(=O)CCCCCC#Cc3cccc4c3CN(C3CCC(=O)NC3=O)C4=O)C[C@H](NC(=O)c3cc4cc(C(F)(F)P(=O)(O)O)ccc4[nH]3)C(=O)N21)C(=O)NC(c1ccccc1)c1ccccc1 (some centres undefined) | 61 | inactive | 2500 | – |
| NC(=O)CC[C@H](NC(=O)[C@@H]1CC[C@@H]2CCN(C(=O)CCCCCC#Cc3cccc4c3CN(C3CCC(=O)NC3=O)C4=O)C[C@H](NC(=O)c3cc4cc(C(=O)P(=O)(O)O)ccc4[nH]3)C(=O)N21)C(=O)NC(c1ccccc1)c1ccccc1 (some centres undefined) | – | – | – | Non-Toxic |
